Test results reported in ChEMBL document CHEMBL2029221, “Acylprolinamides: a new class of peptide deformylase inhibitors with in vivo antibacterial activity” (Bioorg Med Chem Lett, 2012).
Converted amounts (≈) assume the structure as drawn.

Tests used:
[1] = Inhibition of Haemophilus influenzae PDF assessed as formate release from fMAS peptide substrate after 20 mins by formate dehydrogenase coupled assay
Summary of the method: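 Coupled assay in which formate released from the fMAS peptide is oxidized by formate dehydrogenase, reducing NAD to NADH, read as the rise in absorbance at 340. Reactions were started by adding PDF and velocities measured for 20 min at 25 °C. Values are the mean of at least 2 runs.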

[2] = test system: Moraxella catarrhalis; assay: Antibacterial activity against Moraxella catarrhalis 1502 by broth microdilution method; format: functional
Summary of the method: (§1)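 Broth microdilution following NCCLS document M7-A4. Serial two-fold dilutions from 0.06 to 64 mcg/ml were tested. The MIC was the lowest concentration preventing visible growth, with the endpoint read with the aid of a mirror reader.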

[3] = test system: Streptococcus pneumoniae; assay: Antibacterial activity against Streptococcus pneumoniae 1629 by broth microdilution method; format: functional; summary of the method: as §1
[4] = test system: Haemophilus influenzae; assay: Antibacterial activity against Haemophilus influenzae Q1 by broth microdilution method; format: functional; summary of the method: as §1
[5] = Metabolic stability of the compound in rat blood assessed as compound remaining at 2000 ng/mL after 2 hrs; format: ADME, tissue-based; details: read-out: Stability
[6] = test system: Staphylococcus aureus; assay: Antibacterial activity against Staphylococcus aureus Oxford by broth microdilution method; format: functional; summary of the method: as §1
[7] = test system: Enterococcus faecalis; assay: Antibacterial activity against Enterococcus faecalis 7 by broth microdilution method; format: functional; summary of the method: as §1
[8] = molecular target: T1, Peptide deformylase (Streptococcus pneumoniae serotype 4 (strain ATCC BAA-334 / TIGR4), UniProt Q9F2F0); assay: Inhibition of Streptococcus pneumoniae PDF assessed as formate release from fMAS peptide substrate after 20 mins by formate dehydrogenase coupled assay
T1 sequence (Q9F2F0 whole entry): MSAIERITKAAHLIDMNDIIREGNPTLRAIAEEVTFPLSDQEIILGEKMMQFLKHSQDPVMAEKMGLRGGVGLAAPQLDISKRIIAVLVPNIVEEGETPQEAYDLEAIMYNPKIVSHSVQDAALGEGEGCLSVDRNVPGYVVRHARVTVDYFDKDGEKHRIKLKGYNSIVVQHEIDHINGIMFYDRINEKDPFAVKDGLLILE

[9] = Metabolic stability of the compound in human blood assessed as compound remaining at 2000 ng/mL after 2 hrs; format: ADME, tissue-based; details: read-out: Stability
Summary of the method: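 Samples (n = 3) were spiked into fresh human blood at 2000 ng/mL, incubated at 37 °C for 120 min, and reported as % recovered at 2 h.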

[10] = molecular target: T2, Peptide deformylase (Staphylococcus aureus, UniProt P68826); assay: Inhibition of Staphylococcus aureus PDF assessed as formate release from fMAS peptide substrate after 20 mins by formate dehydrogenase coupled assay
T2 sequence (P68826 whole entry): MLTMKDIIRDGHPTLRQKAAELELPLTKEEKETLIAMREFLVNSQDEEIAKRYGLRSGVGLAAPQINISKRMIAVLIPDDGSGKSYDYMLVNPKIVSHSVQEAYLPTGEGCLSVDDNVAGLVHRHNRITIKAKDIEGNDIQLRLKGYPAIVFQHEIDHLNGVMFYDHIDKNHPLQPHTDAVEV

[11] = test system: Streptococcus pneumoniae; assay: Antibacterial activity against Streptococcus pneumoniae 1629 infected in rat respiratory tract infection model assessed as reduction in bacterial count at 150 mg/kg, po bid for 4 days relative to control; format: functional
Summary of the method: (§2)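 Rat respiratory tract infection models with oral b.i.d. dosing. Efficacy was read as bacterial lung counts (log10 cfu/mL) compared with non-treated controls.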

[12] = test system: Streptococcus pneumoniae; assay: Antibacterial activity against Streptococcus pneumoniae 1629 infected in rat respiratory tract infection model assessed as reduction in bacterial count at 75 mg/kg, po bid for 4 days relative to control; format: functional; summary of the method: as §2
[13] = Oral bioavailability in monkey at 5.1 mg/kg; format: ADME, organism-based, Macaca mulatta; details: rhesus monkey, in vivo
Summary of the method: (§3)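 Single-compound pharmacokinetics with n = 3 per species, given i.v. and p.o. Reported measures are plasma clearance after i.v. dosing, dose-normalized AUC(0–inf) after oral dosing, and oral bioavailability.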

[14] = Oral bioavailability in rat at 27.1 mg/kg; format: ADME, organism-based; details: in vivo
Summary of the method: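 Rat oral bioavailability (n = 3) was estimated from a non-crossover study comparing i.v. and p.o. dosing.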

[15] = test system: Rattus norvegicus; assay: Dose normalized AUC (0 to infinity) in rat at 27.1 mg/kg, po; format: ADME, organism-based; design: dose 27.1 mg/kg, route oral; details: in vivo; summary of the method: as §3
[16] = Oral bioavailability in dog at 6.5 mg/kg; format: ADME, organism-based, Canis lupus familiaris; details: in vivo; summary of the method: as §3
[17] = test system: Haemophilus influenzae; assay: Antibacterial activity against Haemophilus influenzae H128 infected in rat respiratory tract infection model assessed as reduction in bacterial count at 300 mg/kg, po bid for 2 days relative to control; format: functional; summary of the method: as §2
[18] = test system: Rhesus monkey; assay: Dose normalized AUC (0 to infinity) in monkey at 5.1 mg/kg, po; format: ADME, organism-based, Macaca mulatta; design: dose 5.1 mg/kg, route oral; details: in vivo; summary of the method: as §3
[19] = Plasma clearance in dog at 4.5 mg/kg, iv; format: ADME, organism-based, Canis lupus familiaris; design: dose 4.5 mg/kg, route intravenous; summary of the method: as §3
[20] = test system: Canis familiaris; assay: Dose normalized AUC (0 to infinity) in dog at 6.5 mg/kg, po; format: ADME, organism-based, Canis lupus familiaris; design: dose 6.5 mg/kg, route oral; details: in vivo; summary of the method: as §3
[21] = Plasma clearance in monkey at 3 mg/kg, iv; format: ADME, organism-based, Macaca mulatta; design: dose 3 mg/kg, route intravenous; details: rhesus monkey; summary of the method: as §3

| IC50 [1] [nM] | MIC [2] [µg/mL] | MIC [3] [µg/mL] | MIC [4] [µg/mL] | remaining at 2 h, 2000 ng/mL [5] [%] | MIC [6] [µg/mL] | MIC [7] [µg/mL] | IC50 [8] [nM] | remaining at 2 h, 2000 ng/mL [9] [%] | IC50 [10] [nM] | SMILES | other results |
| --- | --- | --- | --- | --- | --- | --- | --- | --- | --- | --- | --- |
| 3.8 | ≤ 0.06 | 0.25 (≈ 0.602 µM) | 0.5 (≈ 1.2 µM) | 27.2 | 1 (≈ 2.41 µM) | 1 (≈ 2.41 µM) | – | – | – | O=CN(O)C[C@@H](CC1CCCC1)C(=O)N1CCC[C@H]1C(=O)NC(=O)c1ccccc1 | – |
| 3.1 | ≤ 0.06 | 0.25 (≈ 0.569 µM) | 0.5 (≈ 1.14 µM) | 9.5 | 1 (≈ 2.28 µM) | 2 (≈ 4.55 µM) | 0.66 | 23 | 4.4 | O=CN(O)C[C@@H](CC1CCCC1)C(=O)N1CCC[C@H]1C(=O)NC(=O)OC1CCOCC1 | – |
| 2 | ≤ 0.06 | 0.125 (≈ 0.296 µM) | 2 (≈ 4.73 µM) | – | 0.5 (≈ 1.18 µM) | 1 (≈ 2.37 µM) | 0.1 | 103 | 0.52 | O=CN(O)C[C@@H](CC1CCCC1)C(=O)N1CCC[C@H]1C(=O)NC(=O)NC1CCCC1 | – |

Continued, compound first:

| SMILES | IC50 [1] [nM] | MIC [2] [µg/mL] | MIC [3] [µg/mL] | MIC [4] [µg/mL] | remaining at 2 h, 2000 ng/mL [5] [%] | MIC [6] [µg/mL] | MIC [7] [µg/mL] | IC50 [8] [nM] | remaining at 2 h, 2000 ng/mL [9] [%] | IC50 [10] [nM] | other results |
| --- | --- | --- | --- | --- | --- | --- | --- | --- | --- | --- | --- |
| O=CN(O)C[C@@H](CC1CCCC1)C(=O)N1CCC[C@H]1C(=O)NC(=O)OC1CCCC1 | 3.1 | ≤ 0.06 | 0.125 (≈ 0.295 µM) | 1 (≈ 2.36 µM) | 0 | 0.5 (≈ 1.18 µM) | 1 (≈ 2.36 µM) | 0.26 | 57.5 | 1.4 | – |
| CCNC(=O)NC(=O)[C@@H]1CCCN1C(=O)[C@H](CC1CCCC1)CN(O)C=O | 4.9 | ≤ 0.06 | 0.25 (≈ 0.654 µM) | 0.5 (≈ 1.31 µM) | 58.6 | 0.5 (≈ 1.31 µM) | 2 (≈ 5.23 µM) | 0.44 | 111 | 2 | log10CFU/ml [11]: 3.86; log10CFU/ml [12]: 3.86; bioavailability [13]: 20%; bioavailability [14]: 30%; AUC/dose [15]: 43.3 ng·h/mL/mg/kg; bioavailability [16]: 100%; log10CFU/ml [17]: 4.21; AUC/dose [18]: 111.4 ng·h/mL/mg/kg; clearance [19]: 36.3 mL/min/kg; AUC/dose [20]: 629.9 ng·h/mL/mg/kg; clearance [21]: 29.4 mL/min/kg |
| O=CN(O)C[C@@H](CC1CCCC1)C(=O)N1CCC[C@H]1C(=O)NC(=O)OC1CCCCC1 | 2.3 | ≤ 0.06 | 0.125 (≈ 0.286 µM) | 1 (≈ 2.29 µM) | 0.4 | 0.25 (≈ 0.571 µM) | 0.5 (≈ 1.14 µM) | 0.3 | 45.8 | 1.5 | – |
| CC(C)OC(=O)NC(=O)[C@@H]1CCCN1C(=O)[C@H](CC1CCCC1)CN(O)C=O | 4.7 | ≤ 0.06 | 0.25 (≈ 0.629 µM) | 0.25 (≈ 0.629 µM) | 0 | 0.25 (≈ 0.629 µM) | 4 (≈ 10.1 µM) | 0.48 | 49.6 | 2 | – |
| CC(C)(C)OC(=O)NC(=O)[C@@H]1CCCN1C(=O)[C@H](CC1CCCC1)CN(O)C=O | 3.2 | ≤ 0.06 | 0.25 (≈ 0.608 µM) | 0.25 (≈ 0.608 µM) | 27.6 | 1 (≈ 2.43 µM) | 1 (≈ 2.43 µM) | 0.52 | 52 | 3.4 | – |
| O=CN(O)C[C@@H](CC1CCCC1)C(=O)N1CCC[C@H]1C(=O)NC(=O)OC1CCC1 | 5.8 | ≤ 0.06 | 0.25 (≈ 0.611 µM) | 0.5 (≈ 1.22 µM) | 0 | 0.5 (≈ 1.22 µM) | 1 (≈ 2.44 µM) | 0.51 | 31.7 | 2.4 | – |
| CC(C)(C)C(=O)NC(=O)[C@@H]1CCCN1C(=O)[C@H](CC1CCCC1)CN(O)C=O | 18 | ≤ 0.06 | 2 (≈ 5.06 µM) | 2 (≈ 5.06 µM) | 29 | 2 (≈ 5.06 µM) | 4 (≈ 10.1 µM) | 1.3 | 80.6 | 10 | – |
